Laboratory results taken from ChEMBL document CHEMBL5724801, “EUbOPEN Chemogenomics Library - Multiplex” (2024).
“And” between values parts separate entries of the source, which are not always exact repeats. Equal values may be shown once.

System: U2OS
Experiment: Multiplex assay against U2OS
Type: toxicity, cell-based
Settings: human
Outline: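 Live cells were stained at seeding with Hoechst33342, BioTracker Green Microtubule Cytoskeleton Dye, MitoTracker Red and Annexin V Alexa Fluor 680. Following compound addition, they were imaged on a CQ1 microscope at 37°C and 5% CO2 and gated by CellPathfinder machine learning into Hoechst high-intensity objects or normal cells, with normal cells split into healthy, pyknosed or fragmented nuclei and pyknosed cells into mitotic or apoptotic. Tubulin, mitochondrial-mass and membrane-permeability phenotypes are per cents of healthy-nucleus cells.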

[1] = 12 h, 1 µM, compound concentration 1 uM
[2] = 12 h, 10 µM, compound concentration 10 uM
[3] = 24 h, 1 µM, compound concentration 1 uM
[4] = 24 h, 10 µM, compound concentration 10 uM
[5] = 48 h, 1 µM, compound concentration 1 uM
[6] = 48 h, 10 µM, compound concentration 10 uM

COC(=O)C1=C(C)NC(C)=C(C(=O)OC(C)C)C1c1cccc2nonc12 (stereo unspecified) [ISRADIPINE]
Population Apoptotic (%) [1]: 29.03% and 12.5% | Population Fragmented Nuclei (%) [1]: 2.02% and 3.01% | Population Healthy Nuclei (%) [1]: 89.02% and 84.96% | Population Hoechst High Intensity Objects (%) [1]: 0% | Population Membrane Permeable-Phenotype (%) [1]: 0.97% and 0.88% | Population Mitochondria Different-Phenotype (%) [1]: 0% and 5.31% | Population Mitotic Cells (%) [1]: 70.97% and 87.5% | Population Normal (%) [1]: 100% | Population Pyknosed Nuclei (%) [1]: 8.96% and 12.03% | Population Tubulin-Different-Phenotype (%) [1]: 0.97% and 0.88% | Total Cell Count [1]: 346 and 133 | Population Apoptotic (%) [2]: 38.64% and 25.81% | Population Healthy Nuclei (%) [2]: 87.43% and 71.74% | Population Hoechst High Intensity Objects (%) [2]: 0% and 13.21% | Population Membrane Permeable-Phenotype (%) [2]: 2.14% and 3.64% | Population Mitochondria Different-Phenotype (%) [2]: 0% and 13.33% | Population Mitotic Cells (%) [2]: 61.36% and 74.19% | Population Normal (%) [2]: 100% and 86.79% | Population Pyknosed Nuclei (%) [2]: 11.76% and 13.48% | Population Tubulin-Different-Phenotype (%) [2]: 3.67% and 1.21% | Total Cell Count [2]: 374 and 265 | Population Apoptotic (%) [3]: 48.48% and 31.25% | Population Fragmented Nuclei (%) [3]: 1.75% and 1.23% | Population Healthy Nuclei (%) [3]: 91.03% and 88.89% | Population Hoechst High Intensity Objects (%) [3]: 0% | Population Membrane Permeable-Phenotype (%) [3]: 0.24% and 2.78% | Population Mitochondria Different-Phenotype (%) [3]: 0.24% and 4.86% | Population Mitotic Cells (%) [3]: 51.52% and 68.75% | Population Normal (%) [3]: 100% | Population Pyknosed Nuclei (%) [3]: 7.22% and 9.88% | Population Tubulin-Different-Phenotype (%) [3]: 0.72% and 0% | Total Cell Count [3]: 457 and 162 | Population Apoptotic (%) [4]: 37.5% and 20.93% | Population Healthy Nuclei (%) [4]: 84.47% and 69.69% | Population Hoechst High Intensity Objects (%) [4]: 0% and 13.61% | Population Membrane Permeable-Phenotype (%) [4]: 0.69% and 3.95% | Population Mitotic Cells (%) [4]: 62.5% and 79.07% | Population Normal (%) [4]: 100% and 86.39% | Population Pyknosed Nuclei (%) [4]: 12.43% and 16.93% | Population Tubulin-Different-Phenotype (%) [4]: 3.22% and 0% | Total Cell Count [4]: 515 and 294 | Population Apoptotic (%) [5]: 41.54% and 54.55% | Population Fragmented Nuclei (%) [5]: 2.53% and 3.11% | Population Healthy Nuclei (%) [5]: 89.63% and 84.05% | Population Hoechst High Intensity Objects (%) [5]: 0% | Population Membrane Permeable-Phenotype (%) [5]: 1.35% and 1.39% | Population Mitochondria Different-Phenotype (%) [5]: 0.27% and 4.17% | Population Mitotic Cells (%) [5]: 58.46% and 45.45% | Population Normal (%) [5]: 100% | Population Pyknosed Nuclei (%) [5]: 7.84% and 12.84% | Population Tubulin-Different-Phenotype (%) [5]: 1.35% and 0% | Population Apoptotic (%) [6]: 50.83% and 53.45% | Population Fragmented Nuclei (%) [6]: 3.44% and 6.67% | Population Healthy Nuclei (%) [6]: 82.35% and 75.76% | Population Hoechst High Intensity Objects (%) [6]: 0% and 9.34% | Population Membrane Permeable-Phenotype (%) [6]: 1.58% and 4.4% | Population Mitochondria Different-Phenotype (%) [6]: 0.14% and 6.4% | Population Mitotic Cells (%) [6]: 49.17% and 46.55% | Population Normal (%) [6]: 100% and 90.66% | Population Pyknosed Nuclei (%) [6]: 14.22% and 17.58% | Population Tubulin-Different-Phenotype (%) [6]: 2.73% and 2.8% | Total Cell Count [6]: 844 and 364

Oc1c(CN2CCN(c3ccccn3)CC2)cc(Cl)c2cccnc12
Population Apoptotic (%) [1]: 95% and 100% | Population Fragmented Nuclei (%) [1]: 24% and 16% | Population Healthy Nuclei (%) [1]: 64% and 78% | Population Hoechst High Intensity Objects (%) [1]: 1% | Population Membrane Permeable-Phenotype (%) [1]: 3% and 13% | Population Mitochondria Different-Phenotype (%) [1]: 1% and 4% | Population Mitotic Cells (%) [1]: 4% and 0% | Population Normal (%) [1]: 98% | Population Pyknosed Nuclei (%) [1]: 10% and 5% | Population Tubulin-Different-Phenotype (%) [1]: 2% and 8% | Total Cell Count [1]: 237 and 93 | Population Apoptotic (%) [2]: 84% and 87% | Population Fragmented Nuclei (%) [2]: 31% and 18% | Population Healthy Nuclei (%) [2]: 56% and 68% | Population Hoechst High Intensity Objects (%) [2]: 2% and 1% | Population Membrane Permeable-Phenotype (%) [2]: 12% and 6% | Population Mitochondria Different-Phenotype (%) [2]: 28% and 35% | Population Mitotic Cells (%) [2]: 15% and 12% | Population Normal (%) [2]: 97% and 98% | Population Pyknosed Nuclei (%) [2]: 11% and 13% | Population Tubulin-Different-Phenotype (%) [2]: 8% and 11% | Total Cell Count [2]: 229 and 118 | Population Apoptotic (%) [3]: 88% and 100% | Population Healthy Nuclei (%) [3]: 64% and 87% | Population Hoechst High Intensity Objects (%) [3]: 1% | Population Membrane Permeable-Phenotype (%) [3]: 3% and 9% | Population Mitochondria Different-Phenotype (%) [3]: 2% and 3% | Population Mitotic Cells (%) [3]: 11% and 0% | Population Normal (%) [3]: 98% | Population Pyknosed Nuclei (%) [3]: 6% and 5% | Population Tubulin-Different-Phenotype (%) [3]: 2% and 7% | Total Cell Count [3]: 270 and 97 | Population Apoptotic (%) [4]: 90% and 100% | Population Fragmented Nuclei (%) [4]: 27% and 29% | Population Healthy Nuclei (%) [4]: 63% and 58% | Population Hoechst High Intensity Objects (%) [4]: 4% and 3% | Population Membrane Permeable-Phenotype (%) [4]: 10% and 9% | Population Mitochondria Different-Phenotype (%) [4]: 14% and 40% | Population Mitotic Cells (%) [4]: 9% and 0% | Population Normal (%) [4]: 95% and 96% | Population Pyknosed Nuclei (%) [4]: 9% and 12% | Population Tubulin-Different-Phenotype (%) [4]: 7% and 6% | Total Cell Count [4]: 238 and 127 | Population Apoptotic (%) [5]: 94% and 87% | Population Fragmented Nuclei (%) [5]: 25% and 14% | Population Healthy Nuclei (%) [5]: 67% and 77% | Population Hoechst High Intensity Objects (%) [5]: 3% and 1% | Population Membrane Permeable-Phenotype (%) [5]: 6% and 7% | Population Mitochondria Different-Phenotype (%) [5]: 3% and 1% | Population Mitotic Cells (%) [5]: 5% and 12% | Population Normal (%) [5]: 96% and 98% | Population Pyknosed Nuclei (%) [5]: 7% | Population Tubulin-Different-Phenotype (%) [5]: 3% and 5% | Total Cell Count [5]: 276 and 111 | Population Apoptotic (%) [6]: 96% and 100% | Population Fragmented Nuclei (%) [6]: 32% and 38% | Population Healthy Nuclei (%) [6]: 57% and 42% | Population Hoechst High Intensity Objects (%) [6]: 2% and 4% | Population Membrane Permeable-Phenotype (%) [6]: 11% and 12% | Population Mitochondria Different-Phenotype (%) [6]: 19% and 41% | Population Mitotic Cells (%) [6]: 3% and 0% | Population Normal (%) [6]: 97% and 95% | Population Pyknosed Nuclei (%) [6]: 10% and 19% | Population Tubulin-Different-Phenotype (%) [6]: 7% and 8% | Total Cell Count [6]: 275 and 144

CN(C)C(=O)Cn1cc(-c2ccc(-c3cncc4ccccc34)cc2)cn1
Population Apoptotic (%) [1]: 68% and 69% | Population Fragmented Nuclei (%) [1]: 22% and 18% | Population Healthy Nuclei (%) [1]: 68% and 69% | Population Hoechst High Intensity Objects (%) [1]: 3% and 0% | Population Membrane Permeable-Phenotype (%) [1]: 8% and 6% | Population Mitochondria Different-Phenotype (%) [1]: 4% and 2% | Population Mitotic Cells (%) [1]: 31% and 30% | Population Normal (%) [1]: 96% and 99% | Population Pyknosed Nuclei (%) [1]: 9% and 11% | Population Tubulin-Different-Phenotype (%) [1]: 5% and 3% | Total Cell Count [1]: 240 and 110 | Population Apoptotic (%) [2]: 66% and 100% | Population Fragmented Nuclei (%) [2]: 21% and 18% | Population Healthy Nuclei (%) [2]: 67% and 75% | Population Hoechst High Intensity Objects (%) [2]: 5% and 3% | Population Membrane Permeable-Phenotype (%) [2]: 20% and 22% | Population Mitochondria Different-Phenotype (%) [2]: 12% and 19% | Population Normal (%) [2]: 94% and 96% | Population Pyknosed Nuclei (%) [2]: 10% and 5% | Population Tubulin-Different-Phenotype (%) [2]: 14% and 23% | Total Cell Count [2]: 205 and 98 | Population Apoptotic (%) [3]: 100% and 90% | Population Fragmented Nuclei (%) [3]: 21% and 15% | Population Healthy Nuclei (%) [3]: 69% and 76% | Population Hoechst High Intensity Objects (%) [3]: 3% and 1% | Population Membrane Permeable-Phenotype (%) [3]: 5% and 8% | Population Mitochondria Different-Phenotype (%) [3]: 2% and 6% | Population Mitotic Cells (%) [3]: 0% and 9% | Population Normal (%) [3]: 96% and 98% | Population Pyknosed Nuclei (%) [3]: 8% | Population Tubulin-Different-Phenotype (%) [3]: 4% | Total Cell Count [3]: 278 and 127 | Population Apoptotic (%) [4]: 54% and 80% | Population Fragmented Nuclei (%) [4]: 25% and 11% | Population Healthy Nuclei (%) [4]: 64% and 84% | Population Hoechst High Intensity Objects (%) [4]: 3% and 2% | Population Membrane Permeable-Phenotype (%) [4]: 19% and 16% | Population Mitochondria Different-Phenotype (%) [4]: 9% and 15% | Population Mitotic Cells (%) [4]: 45% and 20% | Population Normal (%) [4]: 96% and 97% | Population Pyknosed Nuclei (%) [4]: 9% and 4% | Population Tubulin-Different-Phenotype (%) [4]: 10% and 14% | Total Cell Count [4]: 244 and 110 | Population Apoptotic (%) [5]: 87% and 88% | Population Fragmented Nuclei (%) [5]: 18% and 20% | Population Healthy Nuclei (%) [5]: 69% and 67% | Population Hoechst High Intensity Objects (%) [5]: 2% and 3% | Population Membrane Permeable-Phenotype (%) [5]: 6% and 12% | Population Mitochondria Different-Phenotype (%) [5]: 3% and 9% | Population Mitotic Cells (%) [5]: 12% and 11% | Population Normal (%) [5]: 97% and 96% | Population Pyknosed Nuclei (%) [5]: 12% and 11% | Population Tubulin-Different-Phenotype (%) [5]: 4% and 9% | Total Cell Count [5]: 333 and 163 | Population Apoptotic (%) [6]: 74% and 92% | Population Fragmented Nuclei (%) [6]: 22% and 21% | Population Healthy Nuclei (%) [6]: 62% and 68% | Population Hoechst High Intensity Objects (%) [6]: 2% | Population Membrane Permeable-Phenotype (%) [6]: 15% and 20% | Population Mitochondria Different-Phenotype (%) [6]: 8% and 14% | Population Normal (%) [6]: 97% | Population Pyknosed Nuclei (%) [6]: 14% and 9% | Population Tubulin-Different-Phenotype (%) [6]: 8% and 16% | Total Cell Count [6]: 302 and 149
